Experimental findings from ChEMBL document CHEMBL1921756, “Tyrphostin-like compounds with ubiquitin modulatory activity as possible therapeutic agents for multiple myeloma” (Bioorg Med Chem, 2011) are described below.

A short description of experiment [1]: Antitumor activity against human MM1 cells after 24 to 72 hrs by MTT assay. Type of experiment: functional, cell-based. In a few lines:
(§1)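 Myeloma lines grown in RPMI 1640 with 10% heat-inactivated FBS and 2 mM glutamine. 20,000 cells/well were exposed to a dilution range of compound in RPMI1640/10% FBS (final DMSO ≤0.1%), with vehicle-only controls, at 37 °C for 24–72 h (typically 72 h). MTT was added for 2 h at 37 °C, then lysis buffer (20% SDS, 50% DMF, pH 4.7) for 6 h.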

The nature of experiment [2]: Antitumor activity against human OCI-My4 cells after 24 to 72 hrs by MTT assay. Type of experiment: functional, cell-based. An outline of the steps:
as §1

In experiment [3] the test system is U-266. Kind of experiment: Antitumor activity against human U266 cells after 24 to 72 hrs by MTT assay. Type of experiment: functional, cell-based. An outline of the steps:
as §1

A short description of experiment [4]: Antitumor activity against human U373MG cells after 24 to 72 hrs by MTT assay. As to conditions: U373 MG. The experiment is classed as functional, cell-based, U-373MG ATCC. In a few lines:
(§2)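 Tumor cells were plated at 20,000/well and given serially diluted compound in RPMI1640 with 10% FBS (final DMSO ≤0.1%) or vehicle alone, then incubated 24–72 h at 37 °C.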

Experiment [5] is described as follows: Antitumor activity against human U87MG cells after 24 to 72 hrs by MTT assay. The experiment is classed as functional, cell-based, U-87MG ATCC. The settings on record: U-87 MG. In a few lines: as §2
The subject of experiment [6] is U-87 MG. Kind of experiment: Ratio of AG490 IC50 to compound IC50 for human U87MG cells. The experiment is classed as functional, U-87MG ATCC.
For experiment [7], the system named is U373 MG. Kind of experiment: Ratio of AG490 IC50 to compound IC50 for human U373MG cells. The experiment is classed as functional, U-373MG ATCC.

Take `C[C@H](NC(=O)/C(C#N)=C/c1ccc2c(c1)OC(F)(F)O2)c1ccccc1`: the IC50 in experiment [1] is > 10 µM.

Take `C[C@H](NC(=O)/C(C#N)=C/c1cccc(Br)n1)c1cccc(C(F)(F)F)c1`: the IC50 in experiment [2] was found to be 1.8 µM; in experiment [3], 1.6 µM; in experiment [1], 1.3 µM.

In the case of `N#C/C(=C\c1cccc(Br)n1)C(=O)NC(c1ccccc1)C1CC1` (racemic), the IC50 in experiment [2] worked out at 1.6 µM; in experiment [3], 1.3 µM; in experiment [1] it was 1.1 µM.

As for `C[C@H](NC(=O)/C(C#N)=C/c1cccc(Br)n1)c1ccc(F)cc1`, the figures for the IC50 in experiment [3] and in experiment [1] were 1.4 µM and 1.2 µM, respectively.

In the case of `CCC[C@H](NC(=O)/C(C#N)=C/c1ccc([N+](=O)[O-])cc1)c1ccccc1`, the IC50 amounted to 3.6 µM in experiment [3] and 2.94 µM in experiment [1].

For `C[C@H](NC(=O)/C(C#N)=C/c1cccc(Br)n1)c1ccc(Br)cc1`, the IC50 in experiment [2] came to 2 µM; in experiment [3] it was 1.8 µM; in experiment [1], 1.5 µM.

As to `COc1cccc([C@H](C)NC(=O)/C(C#N)=C/c2cccc(Br)n2)c1`, the results for the IC50 in experiment [2], in experiment [3] and in experiment [1] were 3.1 µM, 2.8 µM and 2.4 µM, respectively.

For `N#C/C(=C\c1ccc([N+](=O)[O-])cc1)C(=O)NCc1ccccc1`, the figures for the IC50 in experiment [2], in experiment [3] and in experiment [1] were 12 µM, 9 µM and 7.5 µM, respectively.

As for `CC[C@H](NC(=O)/C(C#N)=C/c1cccc(Br)n1)c1ccccc1`, the IC50 is 1.7 µM in experiment [2], 1.4 µM in experiment [3] and 1.1 µM in experiment [1].

For `CCC[C@H](NC(=O)/C(C#N)=C/c1ccc([N+](=O)[O-])cc1[N+](=O)[O-])c1ccccc1`, the IC50 in experiment [1] is > 10 µM.

Consider `C[C@H](NC(=O)/C(C#N)=C/c1ccc2c(c1)OCCN2C)c1ccccc1`, for which the IC50 in experiment [1] is > 10 µM.

With `N#C/C(=C\c1cccc(Br)n1)C(=O)NCc1cccc(N)c1`, the IC50 in experiment [1] is > 10 µM.

In the case of `CC(=O)OC[C@H](NC(=O)/C(C#N)=C/c1cccc(Br)n1)c1ccccc1`, the IC50 in experiment [2] turned out to be 2.9 µM; in experiment [3] it was 2.8 µM; in experiment [1] it was 2.6 µM.

As to `COc1ccc([C@H](C)NC(=O)/C(C#N)=C/c2cccc(Br)n2)cc1`, the IC50 in experiment [2] is 1.8 µM; in experiment [3], 1.4 µM; in experiment [1], 1.2 µM.

Turning to `N#C/C(=C\c1cccc(Br)n1)C(=O)N[C@@H]1CCCc2ccccc21`, the IC50 in experiment [3] was found to be 1.9 µM; in experiment [1], 1.5 µM.

For `CCC[C@H](NC(=O)/C(C#N)=C/c1ccc(O)c([N+](=O)[O-])c1)c1ccccc1`, the results for the IC50 in experiment [2], in experiment [3] and in experiment [1] were 9.7 µM, 9.3 µM and 8.2 µM, respectively.

On to `COC(=O)C[C@H](NC(=O)/C(C#N)=C/c1cccc(Br)n1)c1ccccc1`, for which the IC50 turned out to be 3.3 µM in experiment [3] and 3.1 µM in experiment [1].

In the case of `C[C@H](NC(=O)/C(C#N)=C/c1cccc(Br)n1)c1ccc(Cl)cc1`, the IC50 in experiment [2] was 2.3 µM; in experiment [3], 2 µM; in experiment [1], 1.6 µM.

As for `COc1cccc(CNC(=O)/C(C#N)=C/c2ccc(-c3cccc([N+](=O)[O-])c3)o2)c1`, in experiment [1], the IC50 was > 10 µM.

As for `N#C/C(=C\c1ccc(N2CCCCC2)cc1)C(=O)NC(c1ccccc1)C1CC1` (stereo not given), the IC50 in experiment [3] and in experiment [1] was > 10 µM throughout.

Consider `N#C/C(=C\c1cccc(Br)n1)C(=O)N[C@H](c1ccccc1)C(F)(F)F`, for which the IC50 in experiment [3] came out at 11.1 µM; in experiment [1], 9.6 µM.

Consider `C[C@H](NC(=O)/C(C#N)=C/c1cccc(Br)n1)c1cc(C(F)(F)F)cc(C(F)(F)F)c1`, for which the IC50 in experiment [3] was found to be 1.5 µM; in experiment [1], 1.3 µM.

On to `N#C/C(=C\c1cccc(Br)n1)C(=O)N[C@@H](CO)c1ccccc1`, for which the IC50 in experiment [2] was 3.9 µM; in experiment [3] it was 3.5 µM; in experiment [1], 2.8 µM.

With `N#C/C(=C\c1ccc(-c2cccc([N+](=O)[O-])c2)o1)C(=O)NC(c1ccccc1)C1CC1` (stereo not given), the IC50 in experiment [1] was > 10 µM.

For the molecule `CCCCCCc1ccc(/C=C(\C#N)C(=O)NC(c2ccccc2)C2CC2)cc1` (stereo not given), in experiment [1], the IC50 is > 10 µM.

For the molecule `CCC[C@H](NC(=O)/C(C#N)=C/c1cccc([N+](=O)[O-])c1)c1ccccc1`, the IC50 in experiment [2] amounted to 2.2 µM; in experiment [3], 2.1 µM; in experiment [1], 1.73 µM.

Turning to `CCC[C@H](NC(=O)/C(C#N)=C/c1ccc(O)c(Br)c1)c1ccccc1`, in experiment [1], the IC50 is > 10 µM.

For the molecule `CCC[C@H](NC(=O)/C(C#N)=C/c1ccccc1)c1ccccc1`, the IC50 in experiment [3] stood at 7.2 µM; in experiment [1], 6.25 µM.

As to `CCC[C@H](NC(=O)/C(C#N)=C/c1cccc(Br)n1)c1ccccc1`, the results for the IC50 in experiment [2], in experiment [3] and in experiment [1] were 1.5 µM, 1.3 µM and 1 µM, respectively.

The molecule `N#C/C(=C\c1cccc(Br)n1)C(=O)N[C@H](c1ccccc1)C1CC1` registered an IC50 in experiment [1] of 1.4 µM.

On to `C[C@H](NC(=O)/C(C#N)=C/c1ccc([N+](=O)[O-])c([N+](=O)[O-])c1)c1ccccc1`, for which the IC50 in experiment [1] is > 10 µM.

For `C[C@H](NC(=O)/C(C#N)=C/c1cccc(Br)n1)c1ccccc1` [WP 1066], the IC50 was determined as 3.7 µM in experiment [4]; 5.6 µM in experiment [5]; 1.8 µM in experiment [2]; 1.5 µM in experiment [3]; 1.2 µM in experiment [1]. The results for the “Ratio IC50” value in experiment [6] and in experiment [7] were 18 and 8, respectively.

As for `N#C/C(=C\c1ccc(Cl)c([N+](=O)[O-])c1)C(=O)NC(c1ccccc1)C1CC1` (stereo not given), the values for the IC50 in experiment [2], in experiment [3] and in experiment [1] were 2.9 µM, 2.8 µM and 2.5 µM, respectively.

Take `Cc1ccc(CNC(=O)/C(C#N)=C/c2ccc(-c3cccc([N+](=O)[O-])c3)o2)cc1`: the IC50 in experiment [1] is > 10 µM.

With `N#C/C(=C\c1ccc(-c2cccc([N+](=O)[O-])c2)o1)C(=O)NCc1ccccc1Cl`, in experiment [1], the IC50 is > 10 µM.

Take `CCC[C@H](NC(=O)/C(C#N)=C/c1ccc(Cl)c([N+](=O)[O-])c1)c1ccccc1`: the results for the IC50 in experiment [2], in experiment [3] and in experiment [1] were 1.9 µM, 1.8 µM and 1.58 µM, respectively.

Regarding `N#C/C(=C\c1cccc(Br)n1)C(=O)N[C@@H](Cc1ccccc1)c1ccccc1`, the results for the IC50 in experiment [2], in experiment [3] and in experiment [1] were 2.9 µM, 2.7 µM and 2.5 µM, respectively.

Consider `N#C/C(=C\c1cccc(Br)n1)C(=O)NC(c1ccccc1)c1ccccc1`, for which the 50% inhibitory concentration (IC50) was 6.2 µM in experiment [2], 5.8 µM in experiment [3] and 5 µM in experiment [1].

In the case of `CCC(NC(=O)/C(C#N)=C/c1ccc(-c2cccc([N+](=O)[O-])c2)o1)c1ccccc1` (stereo not given), the IC50 in experiment [1] is > 10 µM.

Turning to `CCC[C@H](NC(=O)/C(C#N)=C/c1ccc(O)cc1)c1ccccc1`, the IC50 in experiment [1] is > 10 µM.

For the molecule `Cc1ccc(CNC(=O)/C(C#N)=C/c2ccc(-c3cccc([N+](=O)[O-])c3)o2)o1`, the IC50 in experiment [1] was > 10 µM.

Consider `N#C/C(=C\c1ccc(O)c(O)c1)C(=O)NCc1ccccc1`, for which the results for the IC50 in experiment [2], in experiment [3] and in experiment [1] were > 12.5 µM, > 12.5 µM and > 10 µM, respectively.

In the case of `C[C@H](NC(=O)/C(C#N)=C/c1cccc(Br)n1)c1ccccc1F`, the IC50 was found to be 2.4 µM in experiment [2], 2 µM in experiment [3] and 1.8 µM in experiment [1].

As for `C[C@H](NC(=O)/C(C#N)=C/c1cccc(Br)n1)c1ccc(N)cc1`, in experiment [1], the IC50 is > 10 µM.

Consider `N#C/C(=C\c1cccc(Br)n1)C(=O)N[C@@H]1CCc2ccccc21`, for which the IC50 in experiment [3] amounted to 2.5 µM; in experiment [1], 2 µM.

`CCC[C@H](NC(=O)/C(C#N)=C/c1c(Cl)cccc1[N+](=O)[O-])c1ccccc1`: the IC50 in experiment [1] was > 10 µM.

Regarding `N#C/C(=C\c1ccc(Cl)c([N+](=O)[O-])c1)C(=O)N[C@@H](CO)c1ccccc1`, in experiment [1], the half-inhibitory concentration (IC50) was > 10 µM.
